The array DNA melting data of Ke et al. (doi:10.1101/2024.01.08.574731)

Experiments:
[1] = folding enthalpy; higher = less favourable; fluorescence melt of hairpins on a sequencing array, two-state fit; conditions: sodium 0.088 M
In short: (§1)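 Melting temperature and folding enthalpy were derived from bootstrapped two-state fits. The fitted temperatures were raised by 9.35 °C to agree with UV melts, and four replicates were combined by inverse variance. The underlying data were Cy3 fluorescence images of library hairpins, with annealed Cy3 and quencher oligos, on a sequenced MiSeq flow cell in 50 mM Na-HEPES pH 8.0, 25 mM NaCl, taken in 2.5 °C steps up to 60 °C, normalised to pre-quench Cy3 and to control constructs.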

[2] = melting temperature; fluorescence melt of hairpins on a sequencing array, two-state fit, raised by 9.35 °C to match UV melts; conditions: sodium 0.088 M
In short: as §1

| Sequence | folding enthalpy [1] | Tm [2] |
| --- | --- | --- |
| GTATCGCGAAAGCGCTAC (((.(((....))).))) | -77 kJ/mol | 47.9 °C |
| GTATCGGGAAACCGACAC ((.((((....)))).)) | -81.5 kJ/mol | 39.3 °C |
| GTATCGGGAAACCGATGC (.(((((....))))).) | -93 kJ/mol | 53.3 °C |
| GTATCGGGAAACTGGTAC (((.(.(....).).))) | -74.3 kJ/mol | 32.3 °C |
| GTATCTCGAAAGAGTAC (((.(((....)))))) | -98.2 kJ/mol | 39.7 °C |
| GTATCTGGAAACAGGTAC (((.(((....))).))) | -151 kJ/mol | 42.7 °C |
| GTATGAGAAATCATAC ((((((....)))))) | -132 kJ/mol | 44.4 °C |
| GTATGAGGAAACTCACAC ((.((((....)))).)) | -60.5 kJ/mol | 29.4 °C |
| GTATGAGGAAACTTATAC ((((.((....)).)))) | -108 kJ/mol | 31.2 °C |
| GTATGCACGAAAGTGTAC (((..(((....)))))) | -39.2 kJ/mol | 31.1 °C |
| GTATGCGAAAGCACCTAC ((((((....)))..))) | -24.9 kJ/mol | 22.1 °C |
| GTATGCGAAAGCACTTAC ((((((....)))..))) | -54.7 kJ/mol | 35.1 °C |
| GTATGCGAAAGCATAC ((((((....)))))) | -118 kJ/mol | 69.2 °C |
| GTATGCGAAAGCATATAC ((((((....)))..))) | -45.9 kJ/mol | 42.2 °C |
| GTATGCTCGAAAGAGTAC (((..(((....)))))) | -44 kJ/mol | 26.7 °C |
| GTATGGGGAAACCTATAC ((((.((....)).)))) | -127 kJ/mol | 38.4 °C |
| GTATGTGGAAACATATAC ((((.((....)).)))) | -96.5 kJ/mol | 37.2 °C |
| GTATTACGAAAGTATTAC (((.(((....))).))) | -119 kJ/mol | 34.8 °C |
| GTATTAGGAAACTAATAC (((((((....))))))) | -159 kJ/mol | 46.3 °C |
| GTATTCCGAAAGGATAC (((.(((....)))))) | -82.5 kJ/mol | 38.9 °C |
| GTATTCGAAAGAATAC ((((((....)))))) | -149 kJ/mol | 54.6 °C |
| GTATTCGAAAGAATATAC ((((((....)))..))) | -57.7 kJ/mol | 33.5 °C |
| GTATTCGGAAACGAGTAC (((.(((....))).))) | -119 kJ/mol | 43.6 °C |

| Sequence | folding enthalpy [1] | Tm [2] |
| --- | --- | --- |
| GTATTGAAAAATAC (((((....))))) | -64 kJ/mol | 33.1 °C |
| GTATTGGGAAACCGATAC ((((.((....)).)))) | -149 kJ/mol | 43.6 °C |
| GTATTTCGAAAGAATAC (((.(((....)))))) | -59.1 kJ/mol | 31.1 °C |
| GTATTTGGAAACAAGTAC (((.(((....))).))) | -86.4 kJ/mol | 35.7 °C |
| GTATTTGGAAACGAATAC (((((.(....).))))) | -127 kJ/mol | 35.8 °C |
| GTCAAAACGAAAGTTGAC (((..(((....)))))) | -102 kJ/mol | 40.5 °C |
| GTCAAACGAAAGTTAGAC (((.(((....))).))) | -123 kJ/mol | 44.9 °C |
| GTCAAAGAAATTTGAC ((((((....)))))) | -122 kJ/mol | 45 °C |
| GTCAAAGGAAACTTCGAC (((.(((....))).))) | -81.3 kJ/mol | 31.1 °C |
| GTCAAATCGAAAGATGAC (((..(((....)))))) | -67.3 kJ/mol | 35.6 °C |
| GTCAACCGAAAGGTGGAC (((.(((....))).))) | -127 kJ/mol | 56.2 °C |
| GTCAACGAAAGTTAGGAC ((((((....)))..))) | -71.6 kJ/mol | 31.8 °C |
| GTCAACGAAAGTTCTGAC ((((((....)))..))) | -55.5 kJ/mol | 25.9 °C |
| GTCAACGAAAGTTGCGAC ((((((....)))..))) | -73.9 kJ/mol | 46.6 °C |
| GTCAACGAAAGTTGGGAC ((((((....)))..))) | -48.1 kJ/mol | 32.7 °C |
| GTCAACGAAAGTTTAGAC ((((((....)))..))) | -67.4 kJ/mol | 31.3 °C |
| GTCAACGGAAACATTGAC (((((.(....).))))) | -110 kJ/mol | 35.6 °C |
| GTCAACTCGAAAGAGGAC (((..(((....)))))) | -85 kJ/mol | 33.2 °C |
| GTCAAGGGAAACCCTGAC ((((.((....)).)))) | -141 kJ/mol | 43.7 °C |
| GTCAAGTCGAAAGACGAC (((..(((....)))))) | -64.4 kJ/mol | 41.9 °C |
| GTCAATCCGAAAGGAGAC (((..(((....)))))) | -84.9 kJ/mol | 32.5 °C |
| GTCAATCGAAAGATAGAC (((.(((....))).))) | -118 kJ/mol | 43.5 °C |
| GTCAATGGAAACATTGGC (.(((((....))))).) | -116 kJ/mol | 48.4 °C |

| Sequence | folding enthalpy [1] | Tm [2] |
| --- | --- | --- |
| GTCACATCGAAAGATGAC (((..(((....)))))) | -53.5 kJ/mol | 30.2 °C |
| GTCACCGAAAGGTCAGAC ((((((....)))..))) | -60.7 kJ/mol | 32.2 °C |
| GTCACCGAAAGGTTAGAC ((((((....)))..))) | -71.3 kJ/mol | 39.4 °C |
| GTCACGGGAAACCGTAAC ((.((((....)))).)) | -68.9 kJ/mol | 36.1 °C |
| GTCACTCGAAAGAGGAC (((.(((....)))))) | -100 kJ/mol | 45.8 °C |
| GTCACTGAAAAGTGAC ((((((....)))))) | -139 kJ/mol | 63.3 °C |
| GTCACTGGAAACAATGAC ((((.((....)).)))) | -90.2 kJ/mol | 35 °C |
| GTCACTGGAAACAGCGAC (((.(((....))).))) | -147 kJ/mol | 47.2 °C |
| GTCAGACGAAAGTCCGAC (((.(((....))).))) | -111 kJ/mol | 48.6 °C |
| GTCAGAGGAAACTCCGAC (((.(((....))).))) | -106 kJ/mol | 34.7 °C |
| GTCAGAGGAAACTCTGAC (((((((....))))))) | -158 kJ/mol | 61.7 °C |
| GTCAGCCCGAAAGGGGAC (((..(((....)))))) | -57.1 kJ/mol | 42.4 °C |
| GTCAGCGAAAGCTACGAC ((((((....)))..))) | -70.3 kJ/mol | 41 °C |
| GTCAGCGAAAGCTGGAC ((((((....))).))) | -60.4 kJ/mol | 53.1 °C |
| GTCAGCGAAAGCTGTGAC ((((((....)))..))) | -43.1 kJ/mol | 39.5 °C |
| GTCAGCGAAAGCTTTGAC ((((((....)))..))) | -64.1 kJ/mol | 35 °C |
| GTCAGCGGAAACGCCAAC ((..(((....)))..)) | -30.8 kJ/mol | 21.8 °C |
| GTCAGGCGAAAGCCGGAC (((.(((....))).))) | -103 kJ/mol | 69.1 °C |
| GTCAGGGGAAACCCCAAC ((..(((....)))..)) | -49 kJ/mol | 28.3 °C |
| GTCAGGGGAAACCCTAAC ((.((((....)))).)) | -60.6 kJ/mol | 29.6 °C |
| GTCAGTCGAAAGACGAC (((.(((....)))))) | -134 kJ/mol | 53.1 °C |
| GTCAGTGAAAACTGAC ((((((....)))))) | -149 kJ/mol | 60.5 °C |
| GTCAGTGGAAACACTGGC (.(((((....))))).) | -104 kJ/mol | 54.7 °C |

| Sequence | folding enthalpy [1] | Tm [2] |
| --- | --- | --- |
| GTCATAGAAATATGAC ((((((....)))))) | -126 kJ/mol | 45.6 °C |
| GTCATCGAAAGATAGAC ((((((....))).))) | -103 kJ/mol | 39.7 °C |
| GTCATCGAAAGATAGGAC ((((((....)))..))) | -65.7 kJ/mol | 30.9 °C |
| GTCATCGAAAGATGGGAC ((((((....)))..))) | -60.2 kJ/mol | 34.1 °C |
| GTCATCGAAAGATTGGAC ((((((....)))..))) | -74.1 kJ/mol | 30.9 °C |
| GTCATGCCGAAAGGCGAC (((..(((....)))))) | -51.4 kJ/mol | 41.3 °C |
| GTCATGGAAACATGAC ((((((....)))))) | -144 kJ/mol | 56.1 °C |
| GTCATGGGAAACTATGGC (.(((.(....).))).) | -93.6 kJ/mol | 32.1 °C |
| GTCATGTCGAAAGACGAC (((..(((....)))))) | -62 kJ/mol | 38 °C |
| GTCATTACGAAAGTAGAC (((..(((....)))))) | -39.4 kJ/mol | 26.7 °C |
| GTCATTCGAAAGAAGAC (((.(((....)))))) | -69 kJ/mol | 33 °C |
| GTCATTCGAAAGAAGGAC (((.(((....))).))) | -178 kJ/mol | 51.9 °C |
| GTCCAAACGAAAGTTGAC (((..(((....)))))) | -70.4 kJ/mol | 31.6 °C |
| GTCCAAGGAAACTCGGAC ((((.((....)).)))) | -128 kJ/mol | 38.8 °C |
| GTCCAAGGAAACTTAGAC (((.(((....))).))) | -57.3 kJ/mol | 24.5 °C |
| GTCCACGAAAGTGTAGAC ((((((....)))..))) | -84.1 kJ/mol | 38.9 °C |
| GTCCACGCGAAAGCGGAC (((..(((....)))))) | -54.1 kJ/mol | 45.8 °C |
| GTCCAGGGAAACCCAGAC (((..((....))..))) | -72.7 kJ/mol | 31.4 °C |
| GTCCAGGGAAACCCGGAC ((((.((....)).)))) | -151 kJ/mol | 51 °C |
| GTCCAGGGAAACCTAGAC (((.(((....))).))) | -79.4 kJ/mol | 33.3 °C |
| GTCCAGGGAAACTTGGGC (.(((.(....).))).) | -121 kJ/mol | 34.7 °C |
| GTCCATCGAAAGATTGAC (((.(((....))).))) | -143 kJ/mol | 39.7 °C |
